{"data": "Measured values gathered from unrelated publications", "effect on": "cell growth or viability", "note": "Lines come from different studies, so protocols differ. pIC50: −log10 of the molar value."}
{"Structure (SMILES)": "COc1cccc2c1C(=O)c1c(O)c3c(c(O)c1C2=O)C[C@@](O)(C(=O)CO)C[C@@H]3O[C@H]1C[C@H](N)[C@H](O)[C@H](C)O1", "cell line": "F180", "method": "MTT", "time": "48 h", "quantity": "pIC50", "result": 5.03}
{"Structure (SMILES)": "CC(C)C[C@H](NC(=O)[C@H](Cc1ccccc1)NC(=O)c1cnccn1)B(O)O", "cell line": "LoVo", "method": "ATP luminescence", "quantity": "pIC50", "result": 7.82}
{"Structure (SMILES)": "COc1cc(/C=C/C(=O)/C=C/c2cn(-c3ccccc3)nc2-c2ccccc2)ccc1O", "cell line": "LLC-PK1", "method": "MTT", "time": "72 h", "quantity": "pIC50", "result": 4.80}
{"Structure (SMILES)": "CNC(=O)c1ccc(N2C(=S)N(c3cnc(C#N)c(C(F)(F)F)c3)C(=O)C23CCC3)cc1F", "cell line": "LAPC4", "method": "ATP luminescence", "time": "6 days", "quantity": "pIC50", "result": 5.96}
{"Structure (SMILES)": "CC(C)c1cc(C(=O)N2Cc3ccccc3C2)c(O)c2nc[nH]c12", "cell line": "UMUC3", "method": "ATP luminescence", "time": "72 h", "quantity": "pIC50", "result": 4.28}
{"Structure (SMILES)": "C[C@@H]1[C@H](O)[C@@H](C)/C=C/C=C/C=C/C=C/C=C/C=C/C=C/[C@H](O[C@@H]2O[C@H](C)[C@@H](O)[C@H](N)[C@@H]2O)C[C@@H]2O[C@](O)(C[C@@H](O)C[C@@H](O)[C@H](O)CC[C@@H](O)C[C@@H](O)CC(=O)O[C@H]1C)C[C@H](O)[C@H]2C(=O)O", "cell line": "LLC-PK1", "method": "neutral red", "time": "48 h", "quantity": "IC50", "result": "0.6 µg/mL"}
{"Structure (SMILES)": "CC(=O)O[C@H]1C(=O)[C@@]2(C)[C@H]([C@H](OC(=O)c3ccccc3)[C@]3(O)C[C@H](OC(=O)[C@H](O)[C@@H](NC(=O)c4ccccc4)c4ccccc4)C(C)=C1C3(C)C)[C@]1(OC(C)=O)CO[C@@H]1C[C@@H]2O", "cell line": "A2780", "method": "fluorescence", "time": "72 h", "quantity": "pIC50", "result": 9.59}
{"Structure (SMILES)": "O=c1[nH]cc(F)c(=O)[nH]1", "cell line": "RD", "method": "WST-1", "time": "48 h", "quantity": "pIC50", "result": 4.68}
{"Structure (SMILES)": "Cn1nnc2c(-c3ccccc3)ncn2c1=O", "cell line": "U-118-MG", "method": "resazurin", "time": "7 days", "quantity": "pIC50", "result": 5.52}
{"Structure (SMILES)": "C[C@]12CC[C@H](O)CC1=CC[C@@H]1[C@@H]2CC[C@]2(C)C(n3cnc4ccccc43)=CC[C@@H]12", "cell line": "LAPC4", "method": "MTT", "time": "7 days", "quantity": "pIC50", "result": 5.40}
{"Structure (SMILES)": "CC(C)c1cc(C(=O)N2Cc3ccccc3C2)c(O)c2c1C(=O)C(C(F)(F)F)C2 (stereo not drawn)", "cell line": "UMUC3", "method": "ATP luminescence", "time": "72 h", "quantity": "pIC50", "result": 4.22}
{"Structure (SMILES)": "CN1C(=O)c2cc(C(N)=O)nc3c(N)c(Cl)c(N)c1c23", "cell line": "HCC44", "quantity": "pIC50", "result": 4.82}
{"Structure (SMILES)": "COc1cc([C@@H]2c3cc4c(cc3[C@@H](O[C@@H]3O[C@@H]5CO[C@@H](C)O[C@H]5[C@H](O)[C@H]3O)[C@H]3COC(=O)[C@H]23)OCO4)cc(OC)c1O", "cell line": "Caco-2", "method": "MTS", "time": "24 h", "quantity": "pIC50", "result": 4.66}
{"Structure (SMILES)": "COc1cc(Nc2nccc(-c3cnn4nc(OC)ccc34)n2)cc(C(F)(F)F)c1", "cell line": "NCI-H1581", "method": "ATP luminescence", "quantity": "pIC50", "result": 6.39}
{"Structure (SMILES)": "CC(C)c1cc(C(=O)N2Cc3ccccc3C2)c(O)c2c1C(=O)C(C)(C)C2", "cell line": "UMUC3", "method": "ATP luminescence", "time": "72 h", "quantity": "pIC50", "result": 4.28}
{"Structure (SMILES)": "O=C(Nc1ccc(CN2CCOCC2)c(C(F)(F)F)c1)c1ccc(C#Cc2cccc3cnccc23)cn1", "cell line": "IMR-90", "method": "MTT", "quantity": "pIC50", "result": "< 3.74"}
{"Structure (SMILES)": "CCN(CC)CCNC(=O)c1c(C)[nH]c(/C=C2\\C(=O)Nc3ccc(F)cc32)c1C", "cell line": "Swiss-3T3", "time": "72 h", "quantity": "pIC50", "result": 5.35}
{"Structure (SMILES)": "c1csc([I+]c2cccs2)c1", "cell line": "Caco-2", "method": "trypan blue", "time": "48 h", "quantity": "pIC50", "result": "~6.30"}
{"Structure (SMILES)": "CC(C)c1cc(C(=O)N2Cc3ccccc3C2)c(O)c2c1CCCC2=O", "cell line": "UMUC3", "method": "ATP luminescence", "time": "72 h", "quantity": "pIC50", "result": "< 4.00"}
{"Structure (SMILES)": "Cn1nnc2c(Cl)ncn2c1=O", "cell line": "U-118-MG", "method": "resazurin", "time": "7 days", "quantity": "pIC50", "result": 4.22}
{"Structure (SMILES)": "Cc1[nH]c(/C=C2\\C(=O)Nc3ccc(S(=O)(=O)N(C)c4cccc(Cl)c4)cc32)c(C)c1C(=O)N1CCN(C)CC1", "cell line": "RD", "time": "72 h", "quantity": "pIC50", "result": 5.68}
{"Structure (SMILES)": "O=c1c(O)c(-c2ccc(O)cc2)oc2cc(O)cc(O)c12", "cell line": "RD", "method": "WST-1", "time": "48 h", "quantity": "pIC50", "result": 4.27}
{"Structure (SMILES)": "CC(C)Cc1ccc(-c2nn(-c3ccc(S(C)(=O)=O)cc3)cc2/C=N/N=c2\\[nH]c(-c3ccc(Br)cc3)cs2)cc1", "cell line": "F180", "method": "MTT", "time": "48 h", "quantity": "pIC50", "result": 4.13}
{"Structure (SMILES)": "O=C(/C=C/c1ccc(O)c(O)c1)O[C@@H]1C[C@](O)(C(=O)O)C[C@@H](O)[C@H]1O", "cell line": "RD", "method": "WST-1", "time": "48 h", "quantity": "pIC50", "result": 4.52}
{"Structure (SMILES)": "CC(C)c1cc(C(=O)N2Cc3ccccc3C2)c(O)c2ccoc12", "cell line": "UMUC3", "method": "ATP luminescence", "time": "72 h", "quantity": "pIC50", "result": 4.14}
{"Structure (SMILES)": "COc1ccc(CCNC(=O)C(=O)Nc2ccc(Cl)cc2)cc1", "cell line": "NCI-H2122", "quantity": "pIC50", "result": "> 7.00"}
{"Structure (SMILES)": "O=C(O)CCCc1ccccc1", "cell line": "LoVo", "method": "MTT", "time": "72 h", "quantity": "pIC50", "result": "< 4.30"}
{"Structure (SMILES)": "COc1ccc(/C=C/C(=O)/C=C/c2c(C)nn(-c3ccccc3)c2Cl)cc1O", "cell line": "LLC-PK1", "method": "MTT", "time": "72 h", "quantity": "pIC50", "result": 4.79}
{"Structure (SMILES)": "CCN(CC)C(=O)c1ncn2c(=O)n(C)nnc12", "cell line": "U-118-MG", "method": "resazurin", "time": "7 days", "quantity": "pIC50", "result": 4.10}
{"Structure (SMILES)": "CN1/C(=N/c2ccc(Cl)cc2)c2cc(C(N)=O)nc3c(N)c(Cl)c(N)c1c23", "cell line": "HCC44", "quantity": "pIC50", "result": 4.63}
{"Structure (SMILES)": "CC(C)c1cc(C(=O)N2Cc3ccccc3C2)c(O)c2c1CC=C2", "cell line": "UMUC3", "method": "ATP luminescence", "time": "72 h", "quantity": "pIC50", "result": 4.29}
{"Structure (SMILES)": "COc1cc(/C=C/C(=O)/C=C/c2c(C)nn(-c3ccccc3)c2Cl)ccc1O", "cell line": "LLC-PK1", "method": "MTT", "time": "72 h", "quantity": "pIC50", "result": 5.02}
{"Structure (SMILES)": "CCCCN(CCCC)C(=O)c1ncn2c(=O)n(C)nnc12", "cell line": "U-118-MG", "method": "resazurin", "time": "7 days", "quantity": "pIC50", "result": 4.21}
{"Structure (SMILES)": "Cc1cccc(-n2ncc(Br)c(Br)c2=O)c1", "cell line": "NCI-H2122", "method": "resazurin", "time": "96 h", "quantity": "pIC50", "result": 5.90}
{"Structure (SMILES)": "COc1cccc2c1C(=O)c1c(O)c3c(c(O)c1C2=O)C[C@@](O)(C(=O)CO)C[C@@H]3O[C@H]1C[C@H](N)[C@H](O)[C@H](C)O1", "cell line": "Caco-2", "method": "MTT", "time": "24 h", "quantity": "pIC50", "result": 4.91}
{"Structure (SMILES)": "COc1cc(/C=C/C(=O)/C=C/c2cn(-c3ccccc3)nc2-c2ccccc2)cc(OC)c1O", "cell line": "LLC-PK1", "method": "MTT", "time": "72 h", "quantity": "pIC50", "result": 4.99}
{"Structure (SMILES)": "C=C1Cc2c(O)c(C(=O)N3Cc4ccccc4C3)cc(C(C)C)c2C1=O", "cell line": "UMUC3", "method": "ATP luminescence", "time": "72 h", "quantity": "pIC50", "result": "< 4.00"}
{"Structure (SMILES)": "CS(=O)(=O)c1ccc(-n2cc(/C=N/N=c3\\[nH]c(-c4ccc(Br)cc4)cs3)c(-c3ccc(Br)cc3)n2)cc1", "cell line": "F180", "method": "MTT", "time": "48 h", "quantity": "pIC50", "result": 4.22}
{"Structure (SMILES)": "O=c1c(O)c(-c2ccc(O)c(O)c2)oc2cc(O)cc(O)c12", "cell line": "RD", "method": "WST-1", "time": "48 h", "quantity": "pIC50", "result": 4.53}
{"Structure (SMILES)": "Cc1cc(Nc2ncc(Cl)c(Nc3ccccc3S(=O)(=O)C(C)C)n2)c(OC(C)C)cc1C1CCNCC1", "cell line": "RD", "time": "72 h", "quantity": "pIC50", "result": 5.66}
{"Structure (SMILES)": "CC(C)c1cc(C(=O)N2Cc3ccccc3C2)c(O)c2c1C(=O)C(F)(F)C2", "cell line": "UMUC3", "method": "ATP luminescence", "time": "72 h", "quantity": "pIC50", "result": "< 4.00"}
{"Structure (SMILES)": "CS(=O)(=O)c1ccc(-n2cc(/C=N/N=c3\\[nH]c(-c4ccc([N+](=O)[O-])cc4)cs3)c(-c3ccc([N+](=O)[O-])cc3)n2)cc1", "cell line": "F180", "method": "MTT", "time": "48 h", "quantity": "pIC50", "result": 4.15}
{"Structure (SMILES)": "CNC(=O)c1cccc2cc(Oc3ccnc4cc(OCC5(N)CC5)c(OC)cc34)ccc12", "cell line": "Swiss-3T3", "method": "SRB", "quantity": "pIC50", "result": 7.19}
{"Structure (SMILES)": "COc1cc2c(Oc3ccc(NC(=O)C4(C(=O)Nc5ccc(F)cc5)CC4)cc3F)ccnc2cc1OCCCN1CCOCC1", "cell line": "RD", "time": "72 h", "quantity": "pIC50", "result": 6.66}
{"Structure (SMILES)": "CC(C)Cc1ccc(-c2nn(-c3ccc(S(C)(=O)=O)cc3)cc2/C=N\\N=C2/NC(=O)CS2)cc1", "cell line": "F180", "method": "MTT", "time": "48 h", "quantity": "pIC50", "result": 4.35}
{"Structure (SMILES)": "COc1cc(/C=C/C(=O)/C=C/c2c(C)nn(-c3cccc([N+](=O)[O-])c3)c2Cl)cc(OC)c1O", "cell line": "LLC-PK1", "method": "MTT", "time": "72 h", "quantity": "pIC50", "result": 4.81}
{"Structure (SMILES)": "Cc1ccc(-c2nn(-c3ccc(S(C)(=O)=O)cc3)cc2/C=N\\N=c2/[nH]c(-c3ccc([N+](=O)[O-])cc3)cs2)cc1", "cell line": "F180", "method": "MTT", "time": "48 h", "quantity": "pIC50", "result": 4.00}
{"Structure (SMILES)": "COc1cccc(C(=O)O[C@@H]2CN3Cc4c(cc5c(c4OC)OCO5)[C@@]24C=C[C@H](OC)C[C@@H]34)c1", "cell line": "A2780", "method": "WST-1", "quantity": "pIC50", "result": "< 5.00"}
